Screens (PubChem BioAssay)
The full list was thinned out, with hits kept by preference.
XBP1 UPR activ: activators of adaptive arm of unfolded protein response (XBP1); CHO-XBP1 luciferase reporter, IRE1-XBP1 UPR activation, luminescence; percent of tunicamycin response, DMSO as zero; activation, % at 20 µM; 0.33% of 330,000 active;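 active = versus positive control, 20 µM dose yields 30% or more activation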;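 note: 100% = tunicamycin at 10 µg/mL and 0% = DMSO only wells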
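incubation = overnight seeding at 37 °C, 6 h compound treatment at 37 °C | assay system = CHO-XBP1 cells stably carrying IRE1-XBP1-driven luciferase reporter | input = 1000 cells per well | detection = luciferase luminescence | dosing = single point, 20 µM final compound, 1% DMSO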
TbMetRS inhib: Trypanosoma brucei MetRS inhibition | purified T. brucei MetRS, ATP depletion, Kinase-Glo luminescence | inhibition, % at 11.9 µM | 0.4% of 360,000 active | AID 624268;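 active = inhibition above a per-plate cutoff of the control wells' mean inhibition plus 3 SD, cut at about 5.5% in these data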;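 note: 0% = DMSO wells median and 100% = median of wells with control inhibitor compound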
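assay system = parasite MetRS enzyme | timing = 15 min preincubation, 2 h reaction, all 25 °C | evaluation = percent inhibition relative to median high and low control wells | medium = HEPES buffer containing pyrophosphatase, BSA, spermine, DTT | compound = single dose, 11.9 µM final nominal, 0.9% final DMSO | detection = Kinase-Glo luminescence, ATP depletion format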
V-ATPase pH: yeast V-ATPase proton transport regulation by pHLuorin. 0.37% of 350,000 active. response, % at 10 µM. S. cerevisiae, pHLuorin cytosolic pH fluorescence; in the data active = response mostly above about 7.3%, no sharp cut-off; inactive = mostly below about 5.4%; note: actives read high
CHOP inh: CHOP inhibition in unfolded protein response. CHO-K1 CHOP-promoter luciferase, tunicamycin-induced, 15-18 h. inhibition, % at 10 µM. 3.8% of 220,000 active. AID 2732;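 active = compounds that reduced the stress-induced luciferase reporter signal by more than about 70% of percent inhibition, limit read from the data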;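 note: 0% = tunicamycin plus vehicle and 100% = wells without tunicamycin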
CHOP UPR activ: activators of apoptotic arm of unfolded protein response (CHOP). 0.34% of 330,000 active. AID 449763. CHO-CHOP luciferase reporter, UPR activation, luminescence; percent of tunicamycin response over DMSO baseline. activation, % at 10 µM;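 active = at 10 µM dose, activation of 40% or more, normalized to positive control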;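 note: 100% = tunicamycin at 10 µg/mL and 0% = DMSO alone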
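Assay system: CHO cells with stable CHOP pathway luciferase reporter; Buffer or medium: F12 plus 10% serum; Times: 16-18 h cell attachment, then 6 h compound exposure, 37 °C; Signal: luciferase luminescence; Read-out basis: percent activation relative to tunicamycin control; Control set: tunicamycin high control, DMSO low control.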
CHOP UPR conf: confirmation of apoptotic unfolded protein response (CHOP) activators; shares compounds with CHOP UPR activ; CHO-CHOP cells, CHOP-luciferase reporter luminescence; percent of tunicamycin response, DMSO as zero; activation, % at 10 µM; 64% of 1,000 active; AID 463112; in the data active = activation above about 33%;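 note: 0% = DMSO wells and 100% = tunicamycin 10 µg/mL wells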
* marks the source's active call; other numbers are inactive results.

COc1ccc(-c2oc(NC(=O)CCl)c(C#N)c2-c2ccc(OC)cc2)cc1 was read as XBP1 UPR activ 24, TbMetRS inhib -1, V-ATPase pH 0, CHOP inh -254, CHOP UPR activ 489* and CHOP UPR conf 218*.
Screening CNC[C@@H]1OCc2ccccc2-c2ccccc2C(=O)N([C@H](C)CO)C[C@@H]1C returned TbMetRS inhib 1 and V-ATPase pH -1.
COc1cccc(C(=O)OCC(=O)NCCCc2ccccc2)c1 was read as XBP1 UPR activ -1, TbMetRS inhib -1, V-ATPase pH -1 and CHOP UPR activ 0.
Screening O=Cc1[nH]c2ccccc2c1N(C(=O)CCl)c1ccc([N+](=O)[O-])cc1 returned XBP1 UPR activ 3, TbMetRS inhib 1, V-ATPase pH -2, CHOP inh 29, CHOP UPR activ 55* and CHOP UPR conf 0.
CCOC(=O)c1c(C)[nH]c(C(=O)C(C)OC(=O)c2cnc(C)cn2)c1C (stereo not drawn) was read as XBP1 UPR activ 0, TbMetRS inhib 0, V-ATPase pH 1 and CHOP UPR activ -1.
CCOC(=O)C1(C)CCN1C(=O)c1ccco1 (stereo not drawn) was read as TbMetRS inhib 0.
`Cc1cc(C)nc(S/C=C/C(=O)c2ccccc2F)n1` gave XBP1 UPR activ 0, TbMetRS inhib -1, V-ATPase pH 5, CHOP inh 85*, CHOP UPR activ 73* and CHOP UPR conf 8.
O=C(NC1CC1)C1CCN(S(=O)(=O)c2ccc(Cl)c([N+](=O)[O-])c2)CC1 was read as XBP1 UPR activ 0, TbMetRS inhib 0, V-ATPase pH 1 and CHOP UPR activ 0.
For COC(=O)C1=C(C)N(Cc2ccc(OC)c(OC)c2)C(=O)C1 the results were XBP1 UPR activ -2, TbMetRS inhib -1, V-ATPase pH -1, CHOP inh 7 and CHOP UPR activ -1.
`NNC(=O)c1ccc(Cn2cccn2)o1` gave XBP1 UPR activ -1, TbMetRS inhib 0, V-ATPase pH 2, CHOP inh -6 and CHOP UPR activ 2.
For Cc1ccc(NC(=O)Cn2c3ccc(F)cc3c3nc4n(c(=O)c32)CCS4)cc1F the results were XBP1 UPR activ -3, TbMetRS inhib 0, V-ATPase pH -2, CHOP inh 16 and CHOP UPR activ 0.
`COc1ccc(-c2nc(-c3ccccc3)nc(Cl)c2C#N)cc1` gave XBP1 UPR activ 72*, TbMetRS inhib -1, V-ATPase pH 5, CHOP inh 53, CHOP UPR activ 81* and CHOP UPR conf 33*.
`C/C(=N\NC(=O)c1cc(-c2cccs2)nc2ccccc12)c1ccccn1` gave XBP1 UPR activ 6, TbMetRS inhib -1, V-ATPase pH -2, CHOP inh 50, CHOP UPR activ 248* and CHOP UPR conf 198*.
COc1ccccc1C(C(=O)c1ccccc1)c1ccc(O)cc1 (stereo not drawn) was read as TbMetRS inhib 0.
`c1ccc(-c2nc(N3CCCCCC3)c3ccccc3n2)nc1` gave XBP1 UPR activ 0, TbMetRS inhib -2, V-ATPase pH -2, CHOP UPR activ 82* and CHOP UPR conf 31.
`O=C(Nc1nnc([C@@H]2C[C@H](O)[C@@H](CO)O2)s1)Nc1ccccc1C(F)(F)F` gave TbMetRS inhib 0.
For CCOC(=O)c1c(-c2cccc([N+](=O)[O-])c2)csc1N the results were XBP1 UPR activ 5, TbMetRS inhib 0, V-ATPase pH -1, CHOP inh 34 and CHOP UPR activ 0.
Screening CCSC1(SCC)N=C(N)C2(C#N)C(c3ccc(F)cc3)C12C#N (stereo not drawn) returned XBP1 UPR activ 0, TbMetRS inhib 0, V-ATPase pH 0, CHOP inh 82*, CHOP UPR activ 61* and CHOP UPR conf 124*.
For CC1CCC/C=C/C(=O)c2c(O)cc(O)cc2CC(=O)O1 (stereo not drawn) the results were XBP1 UPR activ -6, TbMetRS inhib 0, V-ATPase pH -4, CHOP inh 44, CHOP UPR activ 55* and CHOP UPR conf 91*.
For Cc1cc(C(=O)c2ccc(Cl)cc2)c(NC(=O)CCl)s1 the results were XBP1 UPR activ 7, TbMetRS inhib 0, V-ATPase pH 2, CHOP inh 63, CHOP UPR activ 50* and CHOP UPR conf 46*.
